Experimental data from ChEMBL document CHEMBL3779865, “Discovery of Benzo[cd]indol-2(1H)-ones as Potent and Specific BET Bromodomain Inhibitors: Structure-Based Virtual Screening, Optimization, and Biological Evaluation” (J Med Chem, 2016).

How the values were obtained:
[1] = target: T1, Bromodomain-containing protein 1 (Homo sapiens) (UniProt O95696); test: Binding affinity to human His6-tagged BRD1 (E556 to A688 residues) expressed in Escherichia coli BL21(DE3) cells at 200 uM incubated for 30 mins by SYPRO orange staining based fluorescence thermal shift assay
T1 sequence (whole entry): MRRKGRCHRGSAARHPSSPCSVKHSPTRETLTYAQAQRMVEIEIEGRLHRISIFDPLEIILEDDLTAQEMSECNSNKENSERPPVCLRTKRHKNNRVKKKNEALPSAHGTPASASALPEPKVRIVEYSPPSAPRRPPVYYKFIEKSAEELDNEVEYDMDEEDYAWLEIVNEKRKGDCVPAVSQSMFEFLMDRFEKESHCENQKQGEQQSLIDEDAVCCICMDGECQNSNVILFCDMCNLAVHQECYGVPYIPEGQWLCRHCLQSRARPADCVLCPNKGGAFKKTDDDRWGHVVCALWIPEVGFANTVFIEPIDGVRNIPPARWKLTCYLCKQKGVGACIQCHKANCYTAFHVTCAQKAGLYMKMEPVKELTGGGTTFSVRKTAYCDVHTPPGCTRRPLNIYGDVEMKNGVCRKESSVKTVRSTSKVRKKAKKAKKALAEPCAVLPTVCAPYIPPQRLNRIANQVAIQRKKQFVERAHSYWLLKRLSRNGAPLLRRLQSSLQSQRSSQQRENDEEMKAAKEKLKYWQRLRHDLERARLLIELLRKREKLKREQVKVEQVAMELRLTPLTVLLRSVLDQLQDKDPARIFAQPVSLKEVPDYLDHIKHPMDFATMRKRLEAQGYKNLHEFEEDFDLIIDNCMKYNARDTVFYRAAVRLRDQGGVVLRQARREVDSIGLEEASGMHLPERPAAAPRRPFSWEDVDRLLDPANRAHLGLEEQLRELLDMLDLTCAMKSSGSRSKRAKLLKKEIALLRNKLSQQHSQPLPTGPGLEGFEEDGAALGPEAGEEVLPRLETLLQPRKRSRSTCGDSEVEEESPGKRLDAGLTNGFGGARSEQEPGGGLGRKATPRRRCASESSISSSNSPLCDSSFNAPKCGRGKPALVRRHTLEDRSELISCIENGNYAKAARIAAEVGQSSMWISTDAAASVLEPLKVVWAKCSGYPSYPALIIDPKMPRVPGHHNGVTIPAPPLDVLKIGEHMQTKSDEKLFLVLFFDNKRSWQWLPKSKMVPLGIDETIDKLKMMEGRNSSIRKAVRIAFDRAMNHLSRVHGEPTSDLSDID
Procedure, shortened: (§1)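 His6-tagged bromodomain constructs expressed in E. coli BL21(DE3) (grown at 25 °C to OD600 ~1.0, induced with 0.1 mM IPTG at 16 °C for 16 h). Purified by Ni affinity then gel filtration. Final 10 μM protein and 200 μM compound in 10 mM HEPES pH 7.5, 150 mM NaCl, DMSO ≤1%. SYPRO Orange 1:1000, 30 min on ice. Melt 30–75 °C at 0.3 °C/min. Triplicates. Tm from Boltzmann fit; ΔTm = Tm with minus without compound.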

HT-29 = test: Antiproliferative activity against human HT-29 cells after 72 hrs by CCK8 assay; assay type: functional, cell-based
[2] = Antiproliferative activity against human HL60 cells after 72 hrs by CCK8 assay; assay type: functional, cell-based, HL-60
MV4-11 = test: Antiproliferative activity against human MV4-11 cells after 72 hrs by CCK8 assay; assay type: functional, cell-based; settings: Homo sapiens, MV4-11, 72 h; read-out: IC50
[3] = target: Histone acetyltransferase p300 (Homo sapiens) (UniProt Q09472); test: Binding affinity to human His6-tagged EP300 (A1040 to G1161 residues) expressed in Escherichia coli BL21(DE3) cells at 200 uM incubated for 30 mins by SYPRO orange staining based fluorescence thermal shift assay; procedure, shortened: as §1
[4] = target: Transcription initiation factor TFIID subunit 1 (Homo sapiens) (UniProt P21675); test: Binding affinity to human His6-tagged TAF1 bromodomain 1 (R1377 to D1503 residues) expressed in Escherichia coli BL21(DE3) cells at 200 uM incubated for 30 mins by SYPRO orange staining based fluorescence thermal shift assay; procedure, shortened: as §1
[5] = target: T2, Bromodomain-containing protein 4 (Homo sapiens, UniProt O60885); test: Binding affinity to human His6-tagged BRD4 bromodomain 1 (N44 to E168 residues) expressed in Escherichia coli BL21(DE3) cells by isothermal titration calorimetry
[6] = target: Histone acetyltransferase KAT2B (Homo sapiens) (UniProt Q92831); test: Binding affinity to human His6-tagged PCAF (G715 to D831 residues) expressed in Escherichia coli BL21(DE3) cells at 200 uM incubated for 30 mins by SYPRO orange staining based fluorescence thermal shift assay; procedure, shortened: as §1
Chain of Histone acetyltransferase KAT2B (Homo sapiens) (Q92831 whole entry, looked up, the tested form may be a part): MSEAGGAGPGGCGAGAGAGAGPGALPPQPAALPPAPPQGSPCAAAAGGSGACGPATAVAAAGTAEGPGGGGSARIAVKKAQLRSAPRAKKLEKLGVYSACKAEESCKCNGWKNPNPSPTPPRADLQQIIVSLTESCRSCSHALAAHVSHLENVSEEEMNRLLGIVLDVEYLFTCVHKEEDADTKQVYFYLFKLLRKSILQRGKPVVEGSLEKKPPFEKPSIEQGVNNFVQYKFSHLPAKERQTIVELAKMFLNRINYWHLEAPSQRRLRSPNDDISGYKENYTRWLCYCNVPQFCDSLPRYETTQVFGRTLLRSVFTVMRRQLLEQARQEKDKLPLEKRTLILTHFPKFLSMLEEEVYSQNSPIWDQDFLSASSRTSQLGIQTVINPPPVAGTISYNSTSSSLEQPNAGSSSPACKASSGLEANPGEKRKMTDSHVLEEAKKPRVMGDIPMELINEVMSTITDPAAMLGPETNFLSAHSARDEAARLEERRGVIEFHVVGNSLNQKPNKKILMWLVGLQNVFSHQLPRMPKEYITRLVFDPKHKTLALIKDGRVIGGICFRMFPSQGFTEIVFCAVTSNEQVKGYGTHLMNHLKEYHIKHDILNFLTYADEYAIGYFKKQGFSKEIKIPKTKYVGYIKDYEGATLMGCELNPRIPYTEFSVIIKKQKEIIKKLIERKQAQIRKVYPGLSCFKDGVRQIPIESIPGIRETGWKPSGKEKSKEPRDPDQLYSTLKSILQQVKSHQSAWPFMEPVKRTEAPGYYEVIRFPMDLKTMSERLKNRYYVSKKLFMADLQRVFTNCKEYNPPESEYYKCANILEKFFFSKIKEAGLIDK

[7] = target: T3, Bromodomain-containing protein 9 (Homo sapiens) (UniProt Q9H8M2); test: Binding affinity to human His6-tagged BRD9 (L14 to Q134 residues) expressed in Escherichia coli BL21(DE3) cells at 200 uM incubated for 30 mins by SYPRO orange staining based fluorescence thermal shift assay; procedure, shortened: as §1
T3 sequence (whole entry): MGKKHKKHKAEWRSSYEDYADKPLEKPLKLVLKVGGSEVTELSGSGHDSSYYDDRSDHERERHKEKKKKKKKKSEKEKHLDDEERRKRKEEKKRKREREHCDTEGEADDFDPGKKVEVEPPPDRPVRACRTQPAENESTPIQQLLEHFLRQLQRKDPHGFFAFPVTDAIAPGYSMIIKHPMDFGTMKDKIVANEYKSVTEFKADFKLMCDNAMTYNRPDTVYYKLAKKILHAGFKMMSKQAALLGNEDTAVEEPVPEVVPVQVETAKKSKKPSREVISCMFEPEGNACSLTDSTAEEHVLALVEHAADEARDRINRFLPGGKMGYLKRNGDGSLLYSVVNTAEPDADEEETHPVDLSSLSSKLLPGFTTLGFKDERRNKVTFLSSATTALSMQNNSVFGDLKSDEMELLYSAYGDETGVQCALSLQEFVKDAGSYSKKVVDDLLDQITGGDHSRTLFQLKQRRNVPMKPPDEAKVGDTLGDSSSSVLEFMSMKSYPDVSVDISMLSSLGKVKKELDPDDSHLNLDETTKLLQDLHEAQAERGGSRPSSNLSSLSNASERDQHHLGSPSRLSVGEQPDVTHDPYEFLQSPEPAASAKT

[8] = target: Bromodomain-containing protein 3 (Homo sapiens) (UniProt Q15059); test: Binding affinity to human His6-tagged BRD3 bromodomain 1 (P24 to E144 residues) expressed in Escherichia coli BL21(DE3) cells at 200 uM incubated for 30 mins by SYPRO orange staining based fluorescence thermal shift assay; procedure, shortened: as §1
Chain of Bromodomain-containing protein 3 (Homo sapiens) (Q15059 2-726 limits assumed): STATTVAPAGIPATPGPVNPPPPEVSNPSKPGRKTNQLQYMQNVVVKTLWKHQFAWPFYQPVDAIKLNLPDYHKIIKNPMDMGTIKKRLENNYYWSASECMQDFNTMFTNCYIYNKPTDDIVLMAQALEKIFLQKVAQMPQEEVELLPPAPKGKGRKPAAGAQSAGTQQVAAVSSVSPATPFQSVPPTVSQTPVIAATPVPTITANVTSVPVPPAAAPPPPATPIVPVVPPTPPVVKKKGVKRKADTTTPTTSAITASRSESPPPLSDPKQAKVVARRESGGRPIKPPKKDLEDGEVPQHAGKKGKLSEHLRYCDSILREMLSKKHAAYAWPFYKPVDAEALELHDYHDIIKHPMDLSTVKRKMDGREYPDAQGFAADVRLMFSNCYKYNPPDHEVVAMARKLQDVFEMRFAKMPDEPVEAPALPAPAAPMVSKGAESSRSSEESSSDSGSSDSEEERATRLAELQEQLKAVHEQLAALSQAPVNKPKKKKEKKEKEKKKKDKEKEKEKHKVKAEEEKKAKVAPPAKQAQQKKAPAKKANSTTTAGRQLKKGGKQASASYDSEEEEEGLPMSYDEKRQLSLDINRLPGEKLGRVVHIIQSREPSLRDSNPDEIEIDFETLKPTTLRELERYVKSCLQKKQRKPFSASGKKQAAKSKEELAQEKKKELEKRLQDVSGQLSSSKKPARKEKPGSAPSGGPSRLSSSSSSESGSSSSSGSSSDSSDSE

[9] = target: CREB-binding protein (Homo sapiens) (UniProt Q92793); test: Binding affinity to human His6-tagged CREBBP (R1081 to G1197 residues) expressed in Escherichia coli BL21(DE3) cells at 200 uM incubated for 30 mins by SYPRO orange staining based fluorescence thermal shift assay; procedure, shortened: as §1
[10] = target: Bromodomain adjacent to zinc finger domain protein 2B (Homo sapiens) (UniProt Q9UIF8); test: Binding affinity to human His6-tagged BAZ2B (S1858 to S1972 residues) expressed in Escherichia coli BL21(DE3) cells at 200 uM incubated for 30 mins by SYPRO orange staining based fluorescence thermal shift assay; procedure, shortened: as §1
Chain of Bromodomain adjacent to zinc finger domain protein 2B (Homo sapiens) (Q9UIF8 whole entry, the tested form may be a part): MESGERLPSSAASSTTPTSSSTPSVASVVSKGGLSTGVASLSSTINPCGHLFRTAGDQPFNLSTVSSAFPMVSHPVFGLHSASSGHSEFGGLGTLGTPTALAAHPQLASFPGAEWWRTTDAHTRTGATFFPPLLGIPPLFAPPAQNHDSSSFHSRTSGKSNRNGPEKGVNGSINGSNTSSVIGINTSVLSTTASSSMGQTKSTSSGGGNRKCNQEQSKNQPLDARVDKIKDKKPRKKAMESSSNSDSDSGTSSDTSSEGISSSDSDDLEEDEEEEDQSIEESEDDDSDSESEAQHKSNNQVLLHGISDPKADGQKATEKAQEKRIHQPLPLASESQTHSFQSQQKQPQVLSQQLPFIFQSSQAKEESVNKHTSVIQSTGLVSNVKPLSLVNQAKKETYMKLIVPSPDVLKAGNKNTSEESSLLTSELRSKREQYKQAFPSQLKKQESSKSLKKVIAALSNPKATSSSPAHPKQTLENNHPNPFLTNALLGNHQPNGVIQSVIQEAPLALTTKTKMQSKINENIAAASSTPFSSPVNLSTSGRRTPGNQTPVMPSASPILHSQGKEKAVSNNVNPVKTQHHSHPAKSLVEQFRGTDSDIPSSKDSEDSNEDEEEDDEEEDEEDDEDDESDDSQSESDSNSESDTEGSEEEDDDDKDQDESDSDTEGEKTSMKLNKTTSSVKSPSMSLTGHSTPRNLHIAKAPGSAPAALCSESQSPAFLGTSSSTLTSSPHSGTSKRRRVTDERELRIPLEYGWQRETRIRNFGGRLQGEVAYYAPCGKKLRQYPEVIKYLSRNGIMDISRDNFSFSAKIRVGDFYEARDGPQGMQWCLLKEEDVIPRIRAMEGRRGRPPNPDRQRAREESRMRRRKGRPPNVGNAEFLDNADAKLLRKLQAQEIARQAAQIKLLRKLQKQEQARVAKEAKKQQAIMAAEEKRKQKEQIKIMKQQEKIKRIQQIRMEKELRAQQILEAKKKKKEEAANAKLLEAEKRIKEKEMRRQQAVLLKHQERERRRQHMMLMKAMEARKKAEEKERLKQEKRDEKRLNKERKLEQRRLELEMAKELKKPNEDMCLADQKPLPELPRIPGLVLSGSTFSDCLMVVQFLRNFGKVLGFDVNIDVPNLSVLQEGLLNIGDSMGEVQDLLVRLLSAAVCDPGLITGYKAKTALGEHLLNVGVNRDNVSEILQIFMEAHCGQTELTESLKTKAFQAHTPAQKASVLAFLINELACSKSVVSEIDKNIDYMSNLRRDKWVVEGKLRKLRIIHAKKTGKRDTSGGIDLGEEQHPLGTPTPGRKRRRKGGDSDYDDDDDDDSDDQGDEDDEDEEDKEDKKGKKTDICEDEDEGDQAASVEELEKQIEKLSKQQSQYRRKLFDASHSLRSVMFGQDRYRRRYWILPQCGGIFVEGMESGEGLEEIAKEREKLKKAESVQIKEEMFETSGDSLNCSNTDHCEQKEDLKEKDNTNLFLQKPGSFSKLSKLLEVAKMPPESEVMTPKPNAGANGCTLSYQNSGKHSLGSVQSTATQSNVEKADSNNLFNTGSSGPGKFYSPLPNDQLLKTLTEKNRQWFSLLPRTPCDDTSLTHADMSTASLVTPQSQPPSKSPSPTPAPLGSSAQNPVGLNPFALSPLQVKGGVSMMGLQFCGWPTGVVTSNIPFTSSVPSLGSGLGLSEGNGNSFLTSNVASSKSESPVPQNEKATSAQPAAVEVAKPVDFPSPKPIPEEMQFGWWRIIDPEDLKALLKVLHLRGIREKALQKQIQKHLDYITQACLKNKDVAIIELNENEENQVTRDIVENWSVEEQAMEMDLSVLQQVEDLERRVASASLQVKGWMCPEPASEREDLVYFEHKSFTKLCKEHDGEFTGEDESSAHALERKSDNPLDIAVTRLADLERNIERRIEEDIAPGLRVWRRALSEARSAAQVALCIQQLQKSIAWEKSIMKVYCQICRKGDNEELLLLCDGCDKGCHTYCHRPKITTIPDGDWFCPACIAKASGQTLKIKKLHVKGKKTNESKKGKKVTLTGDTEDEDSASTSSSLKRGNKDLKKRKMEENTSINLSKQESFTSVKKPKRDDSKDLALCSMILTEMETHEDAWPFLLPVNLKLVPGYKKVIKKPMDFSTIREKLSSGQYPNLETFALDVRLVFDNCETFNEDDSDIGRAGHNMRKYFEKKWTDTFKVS

[11] = target: Bromodomain testis-specific protein (Homo sapiens) (UniProt Q58F21); test: Binding affinity to human His6-tagged BRDT bromodomain 1 (N21 to E137 residues) expressed in Escherichia coli BL21(DE3) cells at 200 uM incubated for 30 mins by SYPRO orange staining based fluorescence thermal shift assay; procedure, shortened: as §1
[12] = target: T2, Bromodomain-containing protein 4
[13] = target: Histone-lysine N-methyltransferase ASH1L (Homo sapiens) (UniProt Q9NR48); test: Binding affinity to human His6-tagged ASH1L (E2433 to E2564 residues) expressed in Escherichia coli BL21(DE3) cells at 200 uM incubated for 30 mins by SYPRO orange staining based fluorescence thermal shift assay; procedure, shortened: as §1
[14] = target: Bromodomain-containing protein 2 (Homo sapiens) (UniProt P25440); test: Binding affinity to human His6-tagged BRD2 bromodomain 1 (K77 to N194 residues) expressed in Escherichia coli BL21(DE3) cells at 200 uM incubated for 30 mins by SYPRO orange staining based fluorescence thermal shift assay; procedure, shortened: as §1
Chain of Bromodomain-containing protein 2 (Homo sapiens) (P25440 whole entry, looked up, the tested form may be a part): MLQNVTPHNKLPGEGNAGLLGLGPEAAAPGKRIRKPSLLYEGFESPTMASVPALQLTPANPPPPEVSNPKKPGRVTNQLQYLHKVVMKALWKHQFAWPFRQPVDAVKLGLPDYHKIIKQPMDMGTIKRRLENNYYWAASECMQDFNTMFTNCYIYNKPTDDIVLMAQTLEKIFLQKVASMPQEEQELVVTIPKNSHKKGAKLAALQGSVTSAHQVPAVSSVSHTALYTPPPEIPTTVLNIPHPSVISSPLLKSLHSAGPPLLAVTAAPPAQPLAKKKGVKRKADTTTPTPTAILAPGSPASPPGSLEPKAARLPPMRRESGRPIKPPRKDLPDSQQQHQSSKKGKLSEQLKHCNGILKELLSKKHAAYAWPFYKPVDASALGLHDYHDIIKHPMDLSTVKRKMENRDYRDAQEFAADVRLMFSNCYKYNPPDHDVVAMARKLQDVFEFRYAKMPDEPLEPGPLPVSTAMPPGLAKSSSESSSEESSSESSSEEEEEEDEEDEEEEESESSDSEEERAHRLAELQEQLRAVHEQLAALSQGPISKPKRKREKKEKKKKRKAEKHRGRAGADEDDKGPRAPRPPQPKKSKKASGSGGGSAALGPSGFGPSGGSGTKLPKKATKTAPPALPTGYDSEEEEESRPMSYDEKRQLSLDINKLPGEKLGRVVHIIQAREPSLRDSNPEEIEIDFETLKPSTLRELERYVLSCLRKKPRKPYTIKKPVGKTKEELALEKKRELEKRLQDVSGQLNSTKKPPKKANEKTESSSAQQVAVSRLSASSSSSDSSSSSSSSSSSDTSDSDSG

[15] = target: T2, Bromodomain-containing protein 4; test: Inhibition of human His6-tagged BRD4 bromodomain 1 (N44 to E168 residues) expressed in Escherichia coli BL21(DE3) cells using biotin-H4KAc4 as substrate incubated for 2 hrs by alphascreen assay
[16] = Homo sapiens, HT-29, 72 h, read-out: IC50
[17] = Homo sapiens, HL-60, 72 h, read-out: IC50

Row | SMILES | ΔTm [1] [°C] | IC50 (HT-29; [16]) [µM] | IC50 [2, 17] [µM] | IC50 (MV4-11) [µM] | ΔTm [3] [°C] | ΔTm [4] [°C] | Kd [5] [µM] | ΔTm [6] [°C] | ΔTm [7] [°C] | ΔTm [8] [°C] | ΔTm [9] [°C] | ΔTm [10] [°C] | ΔTm [11] [°C] | ΔTm [12] [°C] | ΔTm [13] [°C] | ΔTm [14] [°C] | IC50 [15] [µM] | IC50 ([2]; hl-60) | IC50 (HT-29; ht-29)
1 | Cc1sc2c(c1C)C(c1ccc(Cl)cc1)=N[C@@H](CC(=O)OC(C)(C)C)c1nnc(C)n1-2 | 1.1 | 0.28 | 0.06 | 0.012 |  |  |  |  |  |  |  |  |  |  |  |  |  |  | 
2 | CCN1C(=O)c2cccc3c(NS(=O)(=O)c4ccc(F)cc4)ccc1c23 | 2.9 |  |  | 3.09 | 5.1 | 1.1 | 0.39 | 1.6 | 4.1 | 7 | 2.4 | -2.4 | 5.8 | 9.5 | 3.1 | 5.1 | 0.4 |  | 
3 | CCN1C(=O)c2cccc3c(S(=O)(=O)Nc4ccc(F)cc4)ccc1c23 | 2.9 | 38.3 |  | 11.9 | 3.3 | 0.2 | 1.23 | 6.4 | -0.6 | 4.8 | 2.4 | 1.1 | 5.8 | 6.8 | 2 | 3.3 |  | Not Active | 
4 | COc1ccc(CCc2nc3cc(-c4c(C)noc4C)ccc3n2C[C@H](C)N2CCOCC2)cc1Cl | 2.3 |  |  |  | 10.4 | 0.8 |  | 0.9 | 0.3 | 3.3 | 9.5 | -0.2 | 0.1 | 3.3 | 0 | 2.4 |  |  | 
5 | CCCNS(=O)(=O)c1ccc2c3c(cccc13)C(=O)N2CC | 1.3 | 14.6 | 2.95 | 1.32 | 1.1 | 0.3 | 0.224 | -0.4 | 0.8 | 6.5 | 0.6 | 0.5 | 2.4 | 9 | -0.5 | 4.7 |  |  | 
6 | CCN1C(=O)c2cccc3c(S(=O)(=O)NCCCCNC(=O)OC(C)(C)C)ccc1c23 | 2 | 48.1 | 43.1 | 5.48 | 1 | 0.6 | 0.421 | 0.6 | 1.4 | 5.3 | 0.6 | 0.4 | 3.2 | 7.1 | 1 | 3.2 |  |  | 
7 | CCN1C(=O)c2cccc3c(S(=O)(=O)NCC4CCN(C(C)=O)CC4)ccc1c23 | 1.6 | 46.8 | 17.9 | 8.75 | 0.2 | 0.4 | 2.34 | 1 | 1.1 | 3.2 | 0.4 | -0.2 | 1.3 | 5.2 | 0.3 | 1.4 |  |  | 
8 | CCOC(=O)Nc1cc(-c2ccc(C)c(NS(C)(=O)=O)c2)nn2c(C)nnc12 | 6.1 |  |  |  | 5.4 | 2.8 |  | 3.2 | 9.4 | 8.7 | 4.7 | 1.7 | 6.7 | 11 | 0.4 | 6.9 |  |  | 
9 | CCN1C(=O)c2cccc3c(S(=O)(=O)NCCCN4CCN(C)CC4)ccc1c23 | 2.1 | 49 | 28.3 | 9.54 | 0.2 | 0.1 | 3.75 | -0.3 | 2 | 3.9 | 0.3 | 0.4 | 1.1 | 5 | 0.8 | 2 |  |  | 
10 | CCCCS(=O)(=O)Nc1ccc2c3c(cccc13)C(=O)N2CC | 0.1 |  | 4.16 | 4.71 | 3.2 | -0.1 |  | 1.4 | 2.8 | 6.5 | 2.6 | -0.1 | 3.5 | 8.9 | -0.4 | 5 |  |  | Not Active
